Data set [1] is described as follows: Activation of Inward rectifier potassium channel in human atrial myocytes. The class given is cell-based. The conditions noted are these: Cardiac atrium. The method, boiled down:
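In vitro activation of the inward-rectifying potassium channel (IKACh) in human atrial myocytes, run alongside S1P as reference agonist; potency expressed as EC50.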

In data set [2] the target is T1, Sphingosine 1-phosphate receptor 1 (Homo sapiens, UniProt P21453). In words: Agonist activity at human S1P1 receptor assessed as cAMP accumulation by HTRF assay. The class given is functional. The method in brief: (§1)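 HTRF cyclase (cAMP) functional assay at S1P1 of each species; EC50 taken as mean of three or more replicates; efficacy given as % agonism relative to S1P.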
T1 sequence (P21453 whole entry): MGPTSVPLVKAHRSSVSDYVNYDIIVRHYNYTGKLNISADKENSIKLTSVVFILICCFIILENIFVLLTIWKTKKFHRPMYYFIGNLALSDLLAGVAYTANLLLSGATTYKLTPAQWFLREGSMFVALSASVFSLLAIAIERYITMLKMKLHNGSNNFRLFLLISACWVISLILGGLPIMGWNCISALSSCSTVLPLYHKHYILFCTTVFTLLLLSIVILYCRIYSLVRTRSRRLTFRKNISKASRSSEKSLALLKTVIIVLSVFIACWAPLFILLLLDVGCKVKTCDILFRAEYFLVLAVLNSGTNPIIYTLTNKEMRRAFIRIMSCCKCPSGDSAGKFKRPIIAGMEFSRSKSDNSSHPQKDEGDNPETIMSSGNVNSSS
(In general: cAMP levels reflect the balance of adenylyl cyclase and phosphodiesterase activity.)

Data set [3] has as its target T1, Sphingosine 1-phosphate receptor 1. The data set is described as follows: Agonist activity at human S1P1 receptor assessed as cAMP accumulation by HTRF assay relative to S1P. In kind it is functional. The method in brief:
as §1

Data set [4] can be described thus: Half life in rat liver microsomes. In kind it is ADME. The method, boiled down: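 Stability on incubation with liver microsomes of each species; half-life reported.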
For orientation: Liver microsomes are vesicles of endoplasmic reticulum, rich in cytochrome P450 enzymes.

A further data set has as its system Mus musculus. The data set is described as follows: Reduction in disease severity in C57Bl/6 mouse experimental autoimmune encephalomyelitis model of multiple sclerosis at 1 mg/kg dosed once daily beginning on day 18 and continued to day 37. In kind it is functional, organism-based. The arrangement: dose 1 mg/kg. The method in brief: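 Female C57Bl/6 mice with MOG35–55-induced EAE; once-daily treatment started day 18 after severe disease onset and continued to day 37; vehicle 0.5% methylcellulose; clinical scoring.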

The subject of data set [5] is Rattus norvegicus. In words: Induction of body weight regain in Lewis rat collagen-induced arthritis model at 1 mg/kg, po qd measured on day 17 (reference value: 160.3 +/- 2.3 g). The class given is functional.
In data set [6] the test system is Rattus norvegicus. The data set is described as follows: Reduction in ankle diameter in Lewis rat collagen-induced arthritis model at 1 mg/kg, po qd measured on day 17 (reference value: +/- inches). The class given is functional. The method in brief:
(§2)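 Female Lewis rats with collagen-induced arthritis, prophylactic daily oral dosing; ankle diameter (inches) and body weight recorded at day 17 end point; mean ± SEM.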

Data set [7] relates to Rattus norvegicus. The data set is described as follows: Reduction in ankle diameter in Lewis rat collagen-induced arthritis model at 0.075 mg/kg, po qd measured on day 17 (reference value: +/- inches). In kind it is functional. The method, boiled down:
as §2

Data set [8] deals with Rattus norvegicus. In words: Induction of body weight regain in Lewis rat collagen-induced arthritis model at 0.075 mg/kg, po qd measured on day 17 (reference value: 160.3 +/- 2.3 g). The class given is functional.

From ChEMBL document CHEMBL3352115, “Discovery of APD334: Design of a Clinical Stage Functional Antagonist of the Sphingosine-1-phosphate-1 Receptor” (ACS Med Chem Lett, 2014) come the findings set out here.

Calls of active or inactive are those of the source. The rule behind the calls is not given here.

As usually defined, the EC50 is the concentration needed to bring the measured effect to its halfway point. Regarding `CCCCCCCCCCCCC/C=C/[C@@H](O)[C@@H](N)COP(=O)(O)O`, the results for the EC50 in [1] and in data set [2] were 2.1 nM and 0.062 nM, respectively.
What is called Emax is the greatest response seen or fitted, relative to the assay's reference. The term half-life denotes how long it takes for the measured level to halve. A lower half-life goes with fast loss. Take `O=C(O)C[C@@H]1CCc2c1[nH]c1ccc(OCc3ccc(C4CCCC4)c(C(F)(F)F)c3)cc21`: the Emax in data set [3] was 103%. For the same compound, the half-life in data set [4] worked out at 9 min. For the same compound, the EC50 in data set [2] was 0.09 nM.
As to `N#Cc1cc(COc2ccc3[nH]c4c(c3c2)CCC4CC(=O)O)ccc1OC(F)(F)F` (racemic), the Emax in data set [3] turned out to be 109%. Further, the EC50 in [2] amounted to 1.7 nM.
The corresponding values for `COc1ccc(COc2ccc3[nH]c4c(c3c2)CCC4CC(=O)O)cc1C#N` (racemic) are 136% and 120 nM.
The corresponding values for `N#Cc1ccc(COc2ccc3[nH]c4c(c3c2)CCC4CC(=O)O)cc1C(F)(F)F` (racemic) are 104% and 141 nM.
Take `O=C(O)CC1CCc2c1[nH]c1ccc(OCc3ccc(Cl)c(C(F)(F)F)c3)cc21` (racemic): in [3], the Emax stood at 117%. Besides, the EC50 in [2] was 159 nM.
Turning to `N#Cc1cc(COc2ccc3[nH]c4c(c3c2)CCC4CC(=O)O)ccc1C1CCCCC1` (racemic), the Emax in data set [3] stood at 98%. Besides, the EC50 in [2] turned out to be 0.087 nM.
The corresponding values for `O=C(O)CC1CCc2c1[nH]c1ccc(OCc3ccc(C4CCCCC4)c(C(F)(F)F)c3)cc21` (racemic) are 96% and 0.077 nM.
The corresponding values for `O=C(O)CC1CCc2c1[nH]c1ccc(OCc3ccc(C4CCCC4)c(C(F)(F)F)c3)cc21` (racemic) are 104% and 0.073 nM.
The corresponding values for `O=C(O)CC1CCc2c1[nH]c1ccc(OCc3ccc(C4CCC4)c(C(F)(F)F)c3)cc21` (racemic) are 109% and 0.45 nM.
Take `O=C(O)CC1CCc2c1[nH]c1ccc(OCc3ccc(C4CC4)c(C(F)(F)F)c3)cc21` (racemic): in data set [3], the Emax amounted to 118%. Besides, the EC50 in data set [2] was 3.68 nM.
The corresponding values for `CCCc1ccc(COc2ccc3[nH]c4c(c3c2)CCC4CC(=O)O)cc1C(F)(F)F` (racemic) are 107% and 0.49 nM.
The matching figures for `CC(C)(C)Cc1ccc(COc2ccc3[nH]c4c(c3c2)CCC4CC(=O)O)cc1C(F)(F)F` (racemic): 112% and 55.8 nM.
For `CC(C)Cc1ccc(COc2ccc3[nH]c4c(c3c2)CCC4CC(=O)O)cc1C(F)(F)F` (racemic), the Emax in [3] worked out at 103%. The EC50 in [2] turned out to be 0.44 nM.
The corresponding values for `O=C(O)CC1CCc2c1[nH]c1ccc(OCc3ccc(CC4CCCCC4)c(C(F)(F)F)c3)cc21` (racemic) are 111% and 4.58 nM.
On to `N#Cc1cc(COc2ccc3[nH]c4c(c3c2)CCC4CC(=O)O)cc(OC(F)(F)F)c1` (racemic), for which the Emax in [3] came out at 90%.
For `O=C(O)CC1CCc2c1[nH]c1ccc(OCc3cc(C(F)(F)F)cc(C(F)(F)F)c3)cc21` (racemic), the Emax in data set [3] amounted to 98%.
`CCCCCCCCc1ccc(CCC(N)(CO)CO)cc1` [FINGOLIMOD]: the outcome in the data set with Mus musculus was Active. In addition, the results for the Activity in the data set on Rattus norvegicus [5] and in the data set with Rattus norvegicus [6] were 181.9 g and 0.2694 inches, respectively.
For `CN(Cc1cnc2nc(N)nc(N)c2n1)c1ccc(C(=O)N[C@@H](CCC(=O)O)C(=O)O)cc1` [METHOTREXATE], the Activity is on record as 0.2795 inches with Rattus norvegicus [7] and 181.7 g with Rattus norvegicus [8].
